Bioassay records deposited in PubChem BioAssay by The Scripps Research Institute Molecular Screening Center.
Only some compounds are listed: those with a hit (about 3.2% of all), similar ones and a draw of the others.
TRPML3 agonist: human TRPML3 channel agonists, primary screen, cell-based, HEK293 TRPML3-YFP, Fluo-8 calcium fluorescence, 3 µM | AID 1448, 2008 | hit rate 0.29% among 220,000 | 100% = the carbachol control signal | activation, % at 3 µM | Mucolipin-3 (Homo sapiens), Q8TDD5;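 active = activation above its plate's cutoff, the mean activation of the plate's test wells plus 3 SD, cut at about 12% in these data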
Target sequence (Q8TDD5 whole entry, looked up): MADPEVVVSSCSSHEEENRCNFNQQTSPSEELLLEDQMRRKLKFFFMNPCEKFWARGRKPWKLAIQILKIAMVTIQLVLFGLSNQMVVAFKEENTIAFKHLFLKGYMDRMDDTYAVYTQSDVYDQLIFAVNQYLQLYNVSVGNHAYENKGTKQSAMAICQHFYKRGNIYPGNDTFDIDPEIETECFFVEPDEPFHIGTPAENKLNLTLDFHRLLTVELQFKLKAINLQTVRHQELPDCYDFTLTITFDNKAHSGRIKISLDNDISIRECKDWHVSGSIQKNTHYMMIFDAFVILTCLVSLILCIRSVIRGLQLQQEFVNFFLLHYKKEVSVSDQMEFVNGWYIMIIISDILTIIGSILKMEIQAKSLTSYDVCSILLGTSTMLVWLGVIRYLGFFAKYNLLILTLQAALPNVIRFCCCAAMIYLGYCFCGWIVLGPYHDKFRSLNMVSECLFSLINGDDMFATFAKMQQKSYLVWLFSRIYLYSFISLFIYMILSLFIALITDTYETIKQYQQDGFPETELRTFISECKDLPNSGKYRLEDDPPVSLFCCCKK
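Test system: HEK293 cells stably carrying human TRPML3-YFP; Doses: single dose, 3 µM final nominal compound, 0.3% DMSO final; Schedule: dye loading 1 h 37 °C then 30 min ambient, 125 s read; Technique: Fluo-8 calcium fluorescence; Benchmarks: high control carbachol 87 µM, low control DMSO.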
OX1R antag-1: antagonists of human orexin 1 receptor (OX1R); Orexin/Hypocretin receptor type 1 (Homo sapiens), O43613; OX1R-expressing cells, FRET antagonist read-out; inhibition, % at 6.6 µM; hit rate 1.8% among 330,000; AID 485270, 2010; in the data active = inhibition mostly above about 38%, no sharp cut-off; inactive = mostly below about 40%
GPR7 antagonist: GPR7 receptor antagonists, primary screen, cell-based, fluorescence, single concentration; Neuropeptides B/W receptor type 1 (Homo sapiens), P48145; GPR7-expressing cells, fluorescence antagonist assay; inhibition, % at 4.4 µM; hit rate 1.1% among 290,000; in the data active = inhibition above about 16%, passing the limit was not always enough;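 also: cells stimulated with the agonist NPW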
OX1R antag-2: OX1R (HCRTR1) antagonists, primary screen, fluorescence, CHO/OX1R cells, Fluo-8 calcium, orexin A. hit rate 0.43% among 330,000. inhibition, % at 5 µM. AID 434989, 2010. Orexin/Hypocretin receptor type 1 (Homo sapiens), O43613. Fluo-8 calcium fluorescence;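 active = inhibition above its plate's threshold, mean inhibition of all tested compounds on the plate plus 3 SD, cut at about 37% in these data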
TRPN1 ag: zebrafish TRPN1 channel agonists, primary screen, cell-based, HEK293, calcium fluorescence | transient receptor potential cation channel N1 (TRPN1/NompC), Danio rerio | HEK293 zebrafish TRPN1-YFP, Fluo-8 calcium fluorescence; 100% = response to 87 µM carbachol | activation, % at 3 µM | hit rate 0.18% among 220,000 | AID 1424, 2008;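 active = activation above its plate's cutoff, the mean activation of test wells on that plate plus 3 SD, cut at about 19% in these data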
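Material – zebrafish TRPN1-YFP in HEK293 cells · Doses – 3 µM single point · Schedule – dye 1 h 37 °C plus 30 min RT · Signal – Fluo-8 calcium fluorescence, excitation 470-495 nm, emission 515-575 nm · Read-out – % activation versus carbachol response · Control set – carbachol high, DMSO low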
CHO parental Ca: ATP-evoked calcium signal inhibitors, parental CHO, primary screen, counter-screen for OX1R antagonist project, cell-based, fluorescence, Fluo-8 calcium dye. parental CHO-K1, ATP-induced calcium, Fluo-8 fluorescence. inhibition, % at 5.6 µM. hit rate 0.63% among 330,000;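 active = inhibition above that plate's mean sample inhibition plus 3 SD, cut at about 26% in these data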
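Material – parental CHO cells · Reagent – ATP stimulus · Compound – single nominal dose of 5.6 µM per compound · Detection – Fluo-8 fluorescence · Read-out basis – percent inhibition of calcium signal · Controls – ATP-challenged DMSO wells low, unchallenged DMSO wells high · Repeats – no replicates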
GPR7 antag cf: GPR7 receptor antagonists, confirmation, cell-based, fluorescence, single concentration; hit rate 52% among 2,400; shares compounds with GPR7 antagonist; GPR7-expressing cells, calcium fluorescence antagonist mode; inhibition, % at 4.4 µM; AID 1952, 2009; in the data active = inhibition above about 24%;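 also: stimulated with the GPR7 agonist NPW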
MCHR1 antagonist: MCHR1 antagonists in cells, counter-screen for GPR7 antagonist project, cell-based, fluorescence, human. hit rate 62% among 2,400. MCHR1-expressing cells, fluorescence antagonist assay. inhibition, % at 4.4 µM. shares compounds with GPR7 antagonist; in the data active = inhibition above about 22%
Numbers stand for hits.

Results for Cc1cc(C)c2oc(C(=O)N(Cc3ccccc3)c3ccccn3)cc(=O)c2c1 ?
TRPML3 agonist: inactive; OX1R antag-1: inactive; GPR7 antagonist: 26; OX1R antag-2: inactive; TRPN1 ag: inactive; CHO parental Ca: inactive; GPR7 antag cf: inactive; MCHR1 antagonist: inactive

Results for Cc1ccsc1CN(C)CC(=O)Nc1ccccc1C(=O)NC1CC1 ?
OX1R antag-1: inactive; OX1R antag-2: inactive; CHO parental Ca: inactive

Results for COc1ccc2c3c(cccc13)C(=O)CC2 ?
GPR7 antagonist: 34; GPR7 antag cf: inactive; MCHR1 antagonist: 33

Results for CCOC(=O)Cc1csc(NC(=O)C(C)c2ccc([N+](=O)[O-])cc2)n1 (stereo unspecified) ?
TRPML3 agonist: 16; OX1R antag-1: inactive; GPR7 antagonist: 74; OX1R antag-2: inactive; TRPN1 ag: 22; CHO parental Ca: inactive; GPR7 antag cf: 49; MCHR1 antagonist: 54

How did COC(=O)C1CCCCN1C(=O)c1cc(COc2cccc3cnccc23)on1 (stereo unspecified) do in these assays?
OX1R antag-1: inactive; GPR7 antagonist: 35.4; OX1R antag-2: inactive; CHO parental Ca: 53.8; GPR7 antag cf: 28.0; MCHR1 antagonist: 53.0

How did COc1ccc(C(CCNC(C)c2ccccc2)c2ccc(F)cc2)cc1 (stereo unspecified) do in these assays?
TRPML3 agonist: inactive; OX1R antag-1: inactive; GPR7 antagonist: 40.4; OX1R antag-2: inactive; TRPN1 ag: inactive; CHO parental Ca: inactive; GPR7 antag cf: 46.9; MCHR1 antagonist: 55.6

How did N#Cc1ccc(Cl)cc1NC(=O)CSc1cccc[n+]1[O-] do in these assays?
OX1R antag-1: inactive; OX1R antag-2: inactive; CHO parental Ca: inactive

What do the screens show for `CCOC(=O)C(C(=O)N(C)Cc1ccccc1)C1CCCCC1` (stereo unspecified)?
OX1R antag-1: inactive; GPR7 antagonist: 32.4; OX1R antag-2: inactive; CHO parental Ca: inactive; GPR7 antag cf: 26.7; MCHR1 antagonist: 29.6

Results for Cc1ccc(NC(=O)CSc2nn(-c3ccccc3)c(=S)s2)cc1S(=O)(=O)N(C)C ?
TRPML3 agonist: inactive; OX1R antag-1: inactive; GPR7 antagonist: 21; OX1R antag-2: inactive; TRPN1 ag: inactive; CHO parental Ca: inactive; GPR7 antag cf: 56; MCHR1 antagonist: 68

What do the screens show for `O=C(Nc1cccc(S(=O)(=O)N2CCCCCC2)c1)C1CCN(C(=O)c2ccc(Cl)cc2)CC1`?
OX1R antag-1: inactive; OX1R antag-2: inactive; CHO parental Ca: inactive

Results for CCCCNc1nc(CC)c2c(c1C#N)CCCC2 ?
TRPML3 agonist: inactive; OX1R antag-1: inactive; GPR7 antagonist: inactive; OX1R antag-2: inactive; TRPN1 ag: inactive; CHO parental Ca: inactive

Results for CCOc1ccc(-c2nc3c(s2)CCc2onc(-c4ccc(OC)cc4)c2-3)cc1 ?
OX1R antag-1: inactive; OX1R antag-2: inactive; CHO parental Ca: inactive

What do the screens show for `CC[n+]1c(/C=C/c2c[nH]c3ccccc23)ccc2cc(C)ccc21`?
TRPML3 agonist: inactive; GPR7 antagonist: 39; TRPN1 ag: 30; GPR7 antag cf: 37; MCHR1 antagonist: 80

Results for c1ccc2c3c([nH]c2c1)C1(CCCCC1)NCC3 ?
TRPML3 agonist: inactive; OX1R antag-1: inactive; GPR7 antagonist: 11; OX1R antag-2: inactive; TRPN1 ag: inactive; CHO parental Ca: inactive; GPR7 antag cf: inactive; MCHR1 antagonist: inactive
